pEC50, pIC50: −log10 of the molar value. In brackets after ≈: the same amount, converted by molar mass.
How the values were obtained:
Plasmodium falciparum [1] = assay: Antiplasmodial activity against Plasmodium falciparum Dd2; assay type: functional, organism-based
Summary of the method: (§1)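 P. falciparum cultures (lab strain 3D7; multidrug-resistant Southeast Asian isolate Dd2) were exposed to compound for 72 h. Parasite viability was read out by DAPI staining.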

[2] = Lipophilicity, log D of the compound; assay type: physicochemical; conditions: octanol/water
Summary of the method: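 Log D was measured at pH 7.4 as the partitioning of compound between an aqueous layer and a second phase.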

Plasmodium falciparum [3] = assay: Antiplasmodial activity against Plasmodium falciparum 3D7; assay type: functional, organism-based; summary of the method: as §1
Cytochrome P450 2C9 = Cytochrome P450 2C9 (Homo sapiens, UniProt P11712); assay: Inhibition of human CYP2C9; assay type: ADME
Chain of Cytochrome P450 2C9 (P11712 whole entry): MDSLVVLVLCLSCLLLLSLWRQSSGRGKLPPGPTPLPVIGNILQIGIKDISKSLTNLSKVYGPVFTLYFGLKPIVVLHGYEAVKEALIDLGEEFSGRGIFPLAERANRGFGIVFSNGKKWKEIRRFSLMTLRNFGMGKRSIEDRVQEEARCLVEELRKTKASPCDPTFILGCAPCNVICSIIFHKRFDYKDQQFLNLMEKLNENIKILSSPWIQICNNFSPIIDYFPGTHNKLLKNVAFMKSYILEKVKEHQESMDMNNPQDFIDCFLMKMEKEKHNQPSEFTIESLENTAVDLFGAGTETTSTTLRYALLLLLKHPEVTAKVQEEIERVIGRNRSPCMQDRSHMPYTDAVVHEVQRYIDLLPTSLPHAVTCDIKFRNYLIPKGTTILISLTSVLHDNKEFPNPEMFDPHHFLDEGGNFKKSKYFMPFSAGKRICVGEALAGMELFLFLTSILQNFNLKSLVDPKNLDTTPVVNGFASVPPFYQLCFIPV

[4] = Cytotoxicity against human NHDF after 4 days by alamar blue assay; assay type: cell-based; conditions: NHDF cells, read-out: LC50
[5] = Cytotoxicity against human RPTEC after 4 days by alamar blue assay; assay type: cell-based; conditions: RPTEC cells, read-out: LC50
Cytochrome P450 3A4 = Cytochrome P450 3A4 (Homo sapiens, UniProt P08684); assay: Inhibition of human CYP3A4; assay type: ADME
Chain of Cytochrome P450 3A4 (P08684 whole entry): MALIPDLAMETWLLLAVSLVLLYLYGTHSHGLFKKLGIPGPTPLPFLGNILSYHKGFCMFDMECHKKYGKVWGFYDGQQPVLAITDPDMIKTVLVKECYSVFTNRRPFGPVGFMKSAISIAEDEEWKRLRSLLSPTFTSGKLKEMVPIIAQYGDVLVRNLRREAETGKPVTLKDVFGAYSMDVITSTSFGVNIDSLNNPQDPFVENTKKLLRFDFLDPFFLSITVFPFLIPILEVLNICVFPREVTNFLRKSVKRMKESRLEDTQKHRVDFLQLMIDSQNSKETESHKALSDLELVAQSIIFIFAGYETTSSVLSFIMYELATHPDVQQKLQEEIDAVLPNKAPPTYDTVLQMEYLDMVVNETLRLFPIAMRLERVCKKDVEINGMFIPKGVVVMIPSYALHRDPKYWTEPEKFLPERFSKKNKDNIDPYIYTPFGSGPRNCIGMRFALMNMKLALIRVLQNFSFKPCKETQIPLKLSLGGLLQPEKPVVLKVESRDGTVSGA

[6] = Solubility at pH 7.4; assay type: physicochemical; conditions: buffer
Cytochrome P450 2D6 = Cytochrome P450 2D6 (Homo sapiens, UniProt P10635); assay: Inhibition of human CYP2D6; assay type: ADME
Chain of Cytochrome P450 2D6 (P10635 whole entry): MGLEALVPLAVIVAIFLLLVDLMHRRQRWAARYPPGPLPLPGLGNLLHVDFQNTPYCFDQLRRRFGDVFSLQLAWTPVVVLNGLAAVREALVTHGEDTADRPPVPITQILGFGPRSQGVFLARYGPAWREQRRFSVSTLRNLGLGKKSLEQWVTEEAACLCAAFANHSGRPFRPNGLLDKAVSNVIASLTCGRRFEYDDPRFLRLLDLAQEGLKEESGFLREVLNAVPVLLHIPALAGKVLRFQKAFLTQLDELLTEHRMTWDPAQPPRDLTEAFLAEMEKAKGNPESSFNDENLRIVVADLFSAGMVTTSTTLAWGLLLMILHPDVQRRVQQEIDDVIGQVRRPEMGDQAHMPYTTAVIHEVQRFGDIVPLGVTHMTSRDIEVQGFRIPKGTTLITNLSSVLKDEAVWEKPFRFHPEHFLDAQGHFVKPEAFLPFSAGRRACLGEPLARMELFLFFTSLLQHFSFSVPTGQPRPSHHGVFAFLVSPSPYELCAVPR

Cytochrome P450 1A2 = target: T1, Cytochrome P450 1A2 (Homo sapiens, UniProt P05177); assay: Inhibition of human CYP1A2; assay type: ADME
T1 sequence (P05177 whole entry): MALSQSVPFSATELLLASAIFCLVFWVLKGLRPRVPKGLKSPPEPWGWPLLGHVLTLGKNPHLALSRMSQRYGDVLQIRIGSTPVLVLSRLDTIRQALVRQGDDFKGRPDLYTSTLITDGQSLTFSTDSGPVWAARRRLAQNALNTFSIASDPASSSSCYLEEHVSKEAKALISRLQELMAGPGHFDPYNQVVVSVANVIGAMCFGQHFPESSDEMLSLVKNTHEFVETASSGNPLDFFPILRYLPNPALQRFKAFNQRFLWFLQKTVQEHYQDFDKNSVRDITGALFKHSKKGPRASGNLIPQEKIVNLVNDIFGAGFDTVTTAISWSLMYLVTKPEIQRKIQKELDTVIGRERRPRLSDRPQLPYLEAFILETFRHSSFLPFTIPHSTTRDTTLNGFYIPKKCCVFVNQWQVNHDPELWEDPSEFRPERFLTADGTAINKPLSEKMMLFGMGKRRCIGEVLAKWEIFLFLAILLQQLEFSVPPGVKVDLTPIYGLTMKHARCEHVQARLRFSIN

Cytochrome P450 2C19 = Cytochrome P450 2C19 (Homo sapiens, UniProt P33261); assay: Inhibition of human CYP2C19; assay type: ADME
Chain of Cytochrome P450 2C19 (P33261 whole entry): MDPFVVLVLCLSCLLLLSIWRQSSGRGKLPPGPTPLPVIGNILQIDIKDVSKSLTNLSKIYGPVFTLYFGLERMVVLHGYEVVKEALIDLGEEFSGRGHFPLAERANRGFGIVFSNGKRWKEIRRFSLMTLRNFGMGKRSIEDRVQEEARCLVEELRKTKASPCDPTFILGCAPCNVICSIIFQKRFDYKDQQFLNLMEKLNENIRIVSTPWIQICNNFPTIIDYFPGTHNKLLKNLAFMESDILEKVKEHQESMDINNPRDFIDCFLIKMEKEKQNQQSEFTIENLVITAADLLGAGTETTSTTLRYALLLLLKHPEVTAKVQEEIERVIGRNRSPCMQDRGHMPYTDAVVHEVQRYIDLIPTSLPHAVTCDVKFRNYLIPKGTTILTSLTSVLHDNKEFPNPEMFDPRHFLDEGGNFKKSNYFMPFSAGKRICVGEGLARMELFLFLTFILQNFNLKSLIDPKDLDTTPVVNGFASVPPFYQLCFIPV

Liver microsomes [7] = assay: Intrinsic clearance in rat liver microsomes measured […]; assay type: ADME, Microsome
Liver microsomes [8] = assay: Intrinsic clearance in human liver microsomes measured […]; assay type: ADME, Microsome
[9] = target: Voltage-gated inwardly rectifying potassium channel KCNH2 (Homo sapiens, UniProt Q12809); assay: Inhibition of human ERG channel
Chain of Voltage-gated inwardly rectifying potassium channel KCNH2 (Q12809 whole entry): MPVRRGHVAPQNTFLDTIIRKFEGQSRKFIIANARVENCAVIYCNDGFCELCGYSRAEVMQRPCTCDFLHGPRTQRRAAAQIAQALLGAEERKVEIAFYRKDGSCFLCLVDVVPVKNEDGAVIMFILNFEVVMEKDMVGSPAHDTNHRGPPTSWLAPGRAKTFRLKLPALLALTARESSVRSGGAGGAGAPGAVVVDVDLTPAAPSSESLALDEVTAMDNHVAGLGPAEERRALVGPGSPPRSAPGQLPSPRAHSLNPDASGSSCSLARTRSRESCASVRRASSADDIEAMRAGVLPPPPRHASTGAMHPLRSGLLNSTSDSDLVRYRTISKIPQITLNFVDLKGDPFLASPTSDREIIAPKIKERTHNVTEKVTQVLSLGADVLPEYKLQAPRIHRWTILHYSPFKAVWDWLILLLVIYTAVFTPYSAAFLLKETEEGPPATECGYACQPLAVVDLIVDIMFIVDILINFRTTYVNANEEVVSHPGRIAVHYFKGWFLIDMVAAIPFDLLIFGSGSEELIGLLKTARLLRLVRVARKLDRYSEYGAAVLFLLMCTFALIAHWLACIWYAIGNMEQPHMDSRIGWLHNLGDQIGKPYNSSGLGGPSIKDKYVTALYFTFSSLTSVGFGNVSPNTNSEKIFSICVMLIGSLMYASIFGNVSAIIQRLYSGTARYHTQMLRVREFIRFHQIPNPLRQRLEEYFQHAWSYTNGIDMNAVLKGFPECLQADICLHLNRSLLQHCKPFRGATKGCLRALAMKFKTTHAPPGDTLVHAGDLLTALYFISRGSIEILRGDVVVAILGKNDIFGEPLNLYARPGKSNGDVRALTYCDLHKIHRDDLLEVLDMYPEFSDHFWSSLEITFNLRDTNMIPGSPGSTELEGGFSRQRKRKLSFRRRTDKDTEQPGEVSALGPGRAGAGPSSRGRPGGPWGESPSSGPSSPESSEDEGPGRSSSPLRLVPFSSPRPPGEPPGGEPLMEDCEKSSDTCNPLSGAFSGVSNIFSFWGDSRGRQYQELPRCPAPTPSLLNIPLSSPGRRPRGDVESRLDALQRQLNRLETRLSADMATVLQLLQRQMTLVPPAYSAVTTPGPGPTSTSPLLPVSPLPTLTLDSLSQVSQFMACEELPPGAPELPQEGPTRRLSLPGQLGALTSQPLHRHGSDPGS

Structure (SMILES) | pEC50 (Plasmodium falciparum [1]) | pEC50 (Plasmodium falciparum [3]) | further results
Cc1cc(NC(C)C)nc(NCc2ccc3c(c2)OCO3)n1 | 6.08 | – | –
Cc1cc(N2CCCNCC2)nc(NC2CCN(Cc3ccccc3)CC2)n1 | – | – | logD [2]: -0.15
Cc1cc(NC2CCCCC2)nc(NCc2ccc3c(ccn3C)c2)n1 | 6.62 | – | –
COc1cc(CNc2nc(C)cc(NC(C)C)n2)cc(OC)c1OC | 5.72 | – | –
Cc1cc(NC2CCCCC2)nc(NCc2ccccc2)n1 | 6.60 | 7.10 | pIC50 (Cytochrome P450 2C9): < 5.30; CC50 at 96 h [4]: 7500 nM; CC50 at 96 h [5]: 7500 nM; pIC50 (Cytochrome P450 3A4): < 5.30; solubility [6]: 26 µg/mL (≈ 87.7 µM); pIC50 (Cytochrome P450 2D6): 5.38; pIC50 (Cytochrome P450 1A2): 5.51; pIC50 (Cytochrome P450 2C19): < 5.30; logD [2]: 3.9
Cc1cc(NC(C)C)nc(NCC23CC4CC(CC(C4)C2)C3)n1 | 6.57 | – | –
Cc1cc(NC(C)C)nc(NC(C)C)n1 | 5.37 | – | –
COc1cc(CNc2nc(C)cc(NCc3ccccc3)n2)cc(OC)c1OC | 6.03 | 6.11 | –
Cc1cc(N2CCCN(C(=O)OC(C)(C)C)CC2)nc(NC2CCN(Cc3ccccc3)CC2)n1 | – | – | logD [2]: 2.7
Cc1cc(NC2CCN(Cc3ccccc3)CC2)nc(N2CCCN(C(=O)OC(C)(C)C)CC2)n1 | – | – | logD [2]: 2.77
Cc1cc(NC2CCCCC2)nc(NC2CCCCC2)n1 | 6.68 | – | –
Cc1cc(NC2CCN(Cc3ccccc3)CC2)nc(N2CCCN(C)CC2)n1 | – | – | logD [2]: 1
Cc1cc(Nc2ccccc2)nc(N2CCCN(C(=O)OC(C)(C)C)CC2)n1 | – | – | logD [2]: 3.95
Cc1cc(Nc2ccccc2)nc(NCc2ccccc2)n1 | 7.05 | 6.92 | clearance (Liver microsomes [7]): > 119 µL/min/mg; clearance (Liver microsomes [8]): 55.2 µL/min/mg
COc1cc(CNc2nc(C)cc(NC3CCCCC3)n2)cc(OC)c1OC | 6.59 | – | –
Cc1cc(Nc2ccccc2)nc(NCc2ccccn2)n1 | 5.67 | – | clearance (Liver microsomes [7]): 114 µL/min/mg; clearance (Liver microsomes [8]): 70 µL/min/mg
Cc1cc(Nc2ccccc2)nc(NCc2ccc3c(ccn3C)c2)n1 | 6.23 | 6.46 | –

Structure (SMILES) | pEC50 (Plasmodium falciparum [1]) | pEC50 (Plasmodium falciparum [3]) | further results
Cc1cc(NCc2ccccc2)nc(NCC23CC4CC(CC(C4)C2)C3)n1 | 6.40 | 6.39 | –
FC(F)(F)c1cc(Nc2ccncc2)nc(NCc2ccc3c(c2)OCO3)n1 | – | – | pIC50 [9]: 3.87
Cc1cc(N2CCCN(C)CC2)nc(NC2CCN(Cc3ccccc3)CC2)n1 | – | – | logD [2]: 1
Cc1cc(Nc2ccccc2)nc(N2CCCN(C)CC2)n1 | – | – | logD [2]: 1.7
Cc1cc(NC2CCCCC2)nc(NCCN2CCCC2)n1 | 5.56 | – | –
CCCCCCCNc1nc(C)cc(NC2CCCCC2)n1 | 6.68 | – | –
Cc1cc(NC2CCN(Cc3ccccc3)CC2)nc(N2CCCNCC2)n1 | – | – | logD [2]: -0.17
Cc1cc(NCc2ccccc2)nc(Nc2ccccc2)n1 | 5.99 | 6.07 | –
FC(F)(F)c1cc(Nc2ccccc2)nc(NCc2ccncc2)n1 | – | – | clearance (Liver microsomes [7]): > 119 µL/min/mg; clearance (Liver microsomes [8]): 56.2 µL/min/mg
Cc1cc(Nc2ccccc2)nc(N2CCCNCC2)n1 | – | – | logD [2]: 0.51
CCCCCCCNc1nc(C)cc(NC(C)C)n1 | 6.51 | – | –
Cc1cc(NC2CCCCC2)nc(NCC23CC4CC(CC(C4)C2)C3)n1 | 6.43 | – | –
FC(F)(F)c1cc(Nc2ccccc2)nc(NCc2ccccn2)n1 | – | – | clearance (Liver microsomes [7]): > 119 µL/min/mg; clearance (Liver microsomes [8]): > 99 µL/min/mg; pIC50 [9]: 4.40
Cc1cc(Nc2ccccc2)nc(NCc2ccc3c(c2)OCO3)n1 | 6.44 | 6.96 | clearance (Liver microsomes [7]): > 119 µL/min/mg; clearance (Liver microsomes [8]): 31.3 µL/min/mg; pIC50 [9]: 5.02
Cc1cc(NC2CCCCC2)nc(NCc2ccc3c(c2)OCO3)n1 | 6.70 | – | –
CCCCCCCNc1nc(C)cc(Nc2ccccc2)n1 | 7.05 | 7.05 | –

Further lines, with some results ahead:

pEC50 (Plasmodium falciparum [1]) | pEC50 (Plasmodium falciparum [3]) | Structure (SMILES) | further results
6.30 | 6.92 | Cc1cc(NC2CCCCC2)nc(N[C@@H](C)c2ccccc2)n1 | –
5.82 | – | Cc1cc(NC(C)C)nc(Nc2ccccc2)n1 | –
5.91 | 5.84 | Cc1cc(Nc2ccccc2)nc(NCCN2CCCC2)n1 | –
5.98 | 5.84 | Cc1cc(NCc2ccccc2)nc(NC(C)C)n1 | –
6.80 | 6.80 | Cc1cc(NCc2ccccc2)nc(NC2CCN(Cc3ccccc3)CC2)n1 | –
< 5.70 | < 6.00 | Cc1cc(NC2CCCCC2)nc(Nc2ccccn2)n1 | –
6.41 | – | Cc1cc(NC(C)C)nc(NC2CCCCC2)n1 | –
6.38 | 7.05 | Cc1cc(NC2CCCCC2)nc(N[C@H](C)c2ccccc2)n1 | –
5.90 | 6.37 | Cc1cc(NCc2ccccc2)nc(NC2CCCCC2)n1 | –
5.99 | 6.17 | Cc1cc(N(C)C2CCCCC2)nc(NCc2ccccc2)n1 | –
6.64 | – | Cc1cc(NC2CCCCC2)nc(Nc2ccccc2)n1 | –
5.84 | 5.97 | Cc1cc(NCc2ccccc2)nc(NCCN2CCCC2)n1 | –
6.03 | 6.20 | Cc1cc(N(C)C2CCCCC2)nc(N[C@H](C)c2ccccc2)n1 | –
5.91 | – | Cc1cc(NC(C)C)nc(NCc2ccc3c(ccn3C)c2)n1 | –
6.46 | – | Cc1cc(NC(C)C)nc(NCc2ccccc2)n1 | –
< 5.00 | < 5.00 | Cc1cc(NC2CCCCC2)nc(N(C)Cc2ccccc2)n1 | –
6.12 | 6.55 | Cc1cc(Nc2ccccc2)nc(NC(C)C)n1 | –
< 5.00 | < 5.00 | Cc1cc(N(C)C2CCCCC2)nc(N(C)Cc2ccccc2)n1 | –
6.60 | – | Cc1cc(NC2CCCCC2)nc(NC2CCN(Cc3ccccc3)CC2)n1 | –
6.13 | – | Cc1cc(NC2CCCCC2)nc(NC(C)C)n1 | –
< 5.30 | – | Cc1cc(NC(C)C)nc(NCCN2CCCC2)n1 | –
6.09 | – | Cc1cc(NC(C)C)nc(NC2CCN(Cc3ccccc3)CC2)n1 | –
6.16 | 6.23 | Cc1cc(N(C)C2CCCCC2)nc(N[C@@H](C)c2ccccc2)n1 | –

— ChEMBL document CHEMBL1153120, “Synthesis and antiplasmodial activity of novel 2,4-diaminopyrimidines” (Bioorg Med Chem Lett, 2010)
